Test results: ChEMBL document CHEMBL2062507, “Myxobacteria versus sponge-derived alkaloids: the bengamide family identified as potent immune modulating agents by scrutiny of LC-MS/ELSD libraries” (Bioorg Med Chem, 2012)
The source made the active and inactive calls. The calls are words filed in the database; no cut-off is given here.

Assays:
RAW264.7 [1] = assay: Cytotoxicity against mouse RAW264.7 cells after 18 hrs by MTT assay; type: cell-based; details: RAW264.7, 18 h
HCT-116 = assay: Cytotoxicity against human HCT116 cells after 48 hrs by SRB assay; type: functional, cell-based; details: HCT-116, 48 h
[2] = Inhibition of LPS-stimulated NFkappaB activation transfected in mouse RAW264.7 cells after 18 hrs by luciferase reporter gene assay; details: RAW264.7, 18 h
RAW264.7 [3] = assay: Antiinflammatory activity in mouse RAW264.7 cells assessed as inhibition of LPS-stimulated TNFalpha expression up to 10 uM by quantitative RT-PCR analysis; type: functional, cell-based
How it was run: (§1)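 LPS (100 ng/mL)-stimulated RAW264.7 cells co-treated with compound at 0.01–10 μM. Total RNA (0.5 μg) DNase I-treated, reverse transcribed, cDNAs pooled per condition, SYBR Green real-time PCR array. mRNA normalised to GAPDH. Three independent experiments, one-way ANOVA, p<0.05 taken as significant.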

RAW264.7 [4] = assay: Antiinflammatory activity in mouse RAW264.7 cells assessed as inhibition of LPS-stimulated nitric oxide production up to 10 uM after 30 mins by Greiss method; type: functional, cell-based
How it was run: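 RAW264.7 cells grown 24 h in RPMI1640 in 96-well plates, then given fresh medium with compound and E. coli 055:B5 LPS. Supernatant mixed with Griess reagent (sulfanilamide, N-1-naphthylethylenediamine, H3PO4) for 30 min at room temperature in the dark. Absorbance read at 530 nm and converted to nitrite using a sodium nitrite standard curve.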

RAW264.7 [5] = assay: Antiinflammatory activity in mouse RAW264.7 cells assessed as inhibition of LPS-stimulated MCP1 expression up to 10 uM by quantitative RT-PCR analysis; type: functional, cell-based; how it was run: as §1
RAW264.7 [6] = assay: Antiinflammatory activity in mouse RAW264.7 cells assessed as inhibition of LPS-stimulated IL-6 expression up to 10 uM by quantitative RT-PCR analysis; type: functional, cell-based; how it was run: as §1
RAW264.7 [7] = assay: Antiinflammatory activity in mouse RAW264.7 cells assessed as inhibition of LPS-stimulated iNOS expression up to 10 uM by quantitative RT-PCR analysis; type: functional, cell-based; how it was run: as §1
RAW264.7 [8] = assay: Inhibition of LPS-stimulated NFkappaB activation transfected in mouse RAW264.7 cells at 0.01 to 10 uM after 4 hrs by measuring IKappaBalpha phosphorylation by Western blot analysis; type: cell-based
How it was run: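 RAW264.7 cells grown near confluent in 6-well plates and given increasing compound concentrations with LPS for 4 h at 37 °C. Lysed in SDS loading buffer, run on 4–15% SDS-PAGE gels and blotted. Probed with anti-phospho-IκB and anti-IκB (1:1000), then HRP secondary. Detected by chemiluminescence on film, β-actin as loading control.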

Work on `CO[C@@H](C(=O)N[C@H]1CC[C@@H](OC(=O)C2CCCCC2)CN(C)C1=O)[C@H](O)[C@@H](O)[C@H](O)/C=C/C(C)(C)C` yielded an IC50 (RAW264.7 [1]) greater than 50000 nM, an IC50 (HCT-116) of 40 nM and an IC50 [2] of 500 nM.
`CCC(C)/C=C/[C@@H](O)[C@H](O)[C@@H](O)[C@@H](OC)C(=O)N[C@H]1CCCCNC1=O` (mixture of isomers) gave an IC50 (RAW264.7 [1]) greater than 50000 nM, an IC50 (HCT-116) of 1100 nM and an IC50 [2] of 2000 nM.
`CCC(C)/C=C/[C@@H](O)[C@H](O)[C@@H](O)[C@@H](OC)C(=O)N[C@H]1CCCCN(C)C1=O` (mixture of isomers) showed an IC50 (RAW264.7 [1]) greater than 50000 nM, an IC50 (HCT-116) of 1500 nM and an IC50 [2] of 2000 nM.
For `CCCCCCCCCCCCCC(=O)O[C@H]1CC[C@H](NC(=O)[C@H](OC)[C@H](O)[C@@H](O)[C@H](O)/C=C/C(C)C)C(=O)NC1` [BENGAMIDE A], the Activity (RAW264.7 [3]) was “Dose-dependent effect”, the IC50 (RAW264.7 [3]) was 500 nM and the Activity (RAW264.7 [4]) was “inactive”. For the same compound, the Activity (RAW264.7 [5]) was “Dose-dependent effect”, the IC50 (RAW264.7 [5]) was 500 nM and the IC50 (RAW264.7 [1]) was greater than 50000 nM. The Activity (RAW264.7 [6]) was “Dose-dependent effect”, the IC50 (RAW264.7 [6]) was 1000 nM and the IC50 (HCT-116) was 18 nM. The Activity (RAW264.7 [7]) was “inactive”, the inhibition (RAW264.7 [8]) was “Active” and the IC50 [2] was 75 nM.
In the case of `CCCCCCCCCCCCCC(=O)O[C@H]1CC[C@H](NC(=O)[C@H](OC)[C@H](O)[C@@H](O)[C@H](O)/C=C/C(C)C)C(=O)N(C)C1` [BENGAMIDE B], the Activity (RAW264.7 [3]) is reported as “Dose-dependent effect”, the IC50 (RAW264.7 [3]) is reported as 500 nM and the Activity (RAW264.7 [4]) is reported as “inactive”. For the same compound, the Activity (RAW264.7 [5]) was “Dose-dependent effect”, the IC50 (RAW264.7 [5]) was 500 nM and the IC50 (RAW264.7 [1]) was greater than 50000 nM. The Activity (RAW264.7 [6]) was “Dose-dependent effect”, the IC50 (RAW264.7 [6]) was 500 nM and the IC50 (HCT-116) was 2 nM. The Activity (RAW264.7 [7]) was “inactive”, the inhibition (RAW264.7 [8]) was “Active” and the IC50 [2] was 85 nM.
With `CO[C@@H](C(=O)N[C@H]1CCCCNC1=O)[C@H](O)[C@@H](O)[C@H](O)/C=C/C(C)C` [BENGAMIDE E] the IC50 (RAW264.7 [1]) was greater than 50000 nM, the IC50 (HCT-116) was 60 nM and the inhibition (RAW264.7 [8]) was “Active”. For the same compound, the IC50 [2] was 7500 nM.
`CCCCCCCCCCCCCC(=O)O[C@H](/C=C/C(C)C)[C@H](O)[C@@H](O)[C@@H](OC)C(=O)N[C@H]1CCCCNC1=O` [BENGAMIDE P] showed an IC50 (HCT-116) of 730 nM.
`CC1=C(O)C(=O)C=C2C1=CC=C1[C@@]2(C)CC[C@@]2(C)[C@@H]3C[C@](C)(C(=O)O)CC[C@]3(C)CC[C@]12C` [CELASTROL] showed an IC50 (RAW264.7 [1]) greater than 50000 nM and an IC50 [2] of 200 nM.
